A short description of data set [1]: Acute toxicity in po dosed albino mouse after 24 hrs. The format is organism-based. The following applies: in vivo. In outline:
(§1)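 Groups of six albino mice (20–25 g), fasted overnight, dosed once orally or intraperitoneally at 100 to 1000 mg kg^-1 body weight. Observed for 24 h for mortality and signs of acute toxicity (altered motor activity, tremors, convulsion, sedation, lacrimation). LD50 cut-off set at the highest dose tested, 1000 mg kg^-1.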

The subject of data set [2] is Macrophomina phaseolina. As to the kind of experiment: Antifungal activity against Rhizoctonia bataticola at 50 ug/mL after 48 hrs by cup-plate method. The format is functional.
A short description of data set [3]: Acute toxicity in ip dosed albino mouse after 24 hrs. The format is organism-based. The note with it: in vivo. A digest of the protocol: as §1
For data set [4], the system named is Rattus norvegicus. The data set can be described thus: Antiinflammatory activity in Wistar rat assessed as inhibition of formalin-induced paw oedema volume at 100 mg/kg, po administered 30 mins before formalin challenge after 5 hrs relative to control. In kind it is functional. A digest of the protocol: (§2)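 Oral dosing at 100 mg/kg as a 2% CMC suspension, 30 min before injecting 3.5% formalin into the paw. Groups of six Wistar rats of either sex. Paw volume read by mercury-displacement plethysmograph at 0 h (right after formalin) and at 1, 2, 3, 4 and 5 h. Percent inhibition versus plain 2% CMC controls; SEM reported.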

Data set [5] concerns Macrophomina phaseolina. As to the kind of experiment: Antifungal activity against Rhizoctonia bataticola at 25 ug/mL after 48 hrs by cup-plate method. The format is functional.
Data set [6] concerns Rattus norvegicus. The data set can be described thus: Antiinflammatory activity in Wistar rat assessed as inhibition of formalin-induced paw oedema volume at 100 mg/kg, po administered 30 mins before formalin challenge after 4 hrs relative to control. The format is functional. In outline:
as §2

In data set [7] the test system is Bacillus. The data set can be described thus: Antibacterial activity against […] at 100 ug/mL after 48 hrs by cup-plate method. The format is functional.
Data set [8] relates to Aspergillus niger. The data set can be described thus: Antifungal activity against Aspergillus niger at 50 ug/mL after 48 hrs by cup-plate method. In kind it is functional.
For data set [9], the system named is Aspergillus niger. As to the kind of experiment: Antifungal activity against Aspergillus niger at 25 ug/mL after 48 hrs by cup-plate method. In kind it is functional. The note with it: for zone of inhibition at 25 µg/mL: read-out: IZ.
Data set [10] concerns Escherichia coli. The data set can be described thus: Antibacterial activity against Escherichia coli at 100 ug/mL after 48 hrs by cup-plate method. In kind it is functional.
Data set [11] deals with Escherichia coli. As to the kind of experiment: Antibacterial activity against Escherichia coli at 25 ug/mL after 48 hrs by cup-plate method. In kind it is functional. The note with it: for zone of inhibition at 25 µg/mL: read-out: IZ.
The subject of data set [12] is Escherichia coli. As to the kind of experiment: Antibacterial activity against Escherichia coli at 50 ug/mL after 48 hrs by cup-plate method. In kind it is functional.
Data set [13] concerns Rattus norvegicus. As to the kind of experiment: Gastrointestinal toxicity in Wistar rat assessed as ulcerogenic effect at 400 mg/kg, po administered twice at 2 hrs interval after 4 hrs. The format is organism-based. Also on record: dose 400 mg/kg, route oral. The following applies: in vivo. A digest of the protocol:
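Male Wistar rats fasted 36 h, then given 400 mg/kg orally twice, 2 h apart. Animals killed 4 h later and the stomach examined for lesions; ulcer index recorded.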

Data set [14] has as its system Macrophomina phaseolina. As to the kind of experiment: Antifungal activity against Rhizoctonia bataticola at 100 ug/mL after 48 hrs by cup-plate method. The format is functional.
For a further data set, the system named is Mus musculus. As to the kind of experiment: Analgesic activity in albino mouse assessed as inhibition of acetic acid-induced writhing at 10 mg/kg, po. The format is functional. A digest of the protocol: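 Acetic acid writhing test: 0.6% acetic acid at 0.1 ml/10 g given intraperitoneally to albino mice of both sexes (18–22 g). Compounds given orally at 10 mg/kg as a suspension in 5% carboxymethyl cellulose. Indomethacin 10 mg/kg was the reference under the same conditions.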
In general terms: In writhing tests, fewer writhes than in controls are read as antinociception.

Data set [15] deals with Rattus norvegicus. As to the kind of experiment: Antiinflammatory activity in Wistar rat assessed as inhibition of formalin-induced paw oedema volume at 100 mg/kg, po administered 30 mins before formalin challenge after 2 hrs relative to control. The format is functional. In outline:
as §2

Data set [16] deals with Rattus norvegicus. As to the kind of experiment: Antiinflammatory activity in Wistar rat assessed as inhibition of formalin-induced paw oedema volume at 100 mg/kg, po administered 30 mins before formalin challenge after 1 hr relative to control. The format is functional. A digest of the protocol:
as §2

Data set [17] has as its system Rattus norvegicus. The data set can be described thus: Antiinflammatory activity in Wistar rat assessed as inhibition of formalin-induced paw oedema volume at 100 mg/kg, po administered 30 mins before formalin challenge after 3 hrs relative to control. In kind it is functional. In outline:
as §2

In data set [18] the test system is Bacillus. As to the kind of experiment: Antibacterial activity against […] at 50 ug/mL after 48 hrs by cup-plate method. In kind it is functional.
The test system of data set [19] is Bacillus. The data set can be described thus: Antibacterial activity against […] at 25 ug/mL after 48 hrs by cup-plate method. The following applies: for zone of inhibition at 25 µg/mL: read-out: IZ. In kind it is functional.
Data set [20] concerns Aspergillus niger. As to the kind of experiment: Antifungal activity against Aspergillus niger at 100 ug/mL after 48 hrs by cup-plate method. The format is functional.
Data set [21] concerns Rattus norvegicus. The data set can be described thus: Gastrointestinal toxicity in Wistar rat assessed as ulcerogenic effect at 10 mg/kg, po administered twice at 2 hrs interval after 4 hrs. The format is organism-based. Set-up: dose 10 mg/kg, route oral. The following applies: in vivo. In outline: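 Male Wistar rats fasted 36 h, then given indomethacin suspended in 1% CMC orally at 2 × 10 mg/kg, 2 h apart. Animals killed after 4 h and the stomach examined for lesions; ulcer index recorded.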

Data set [22] deals with Rattus norvegicus. The data set can be described thus: Antiinflammatory activity in Wistar rat assessed as inhibition of formalin-induced paw oedema volume at 10 mg/kg, po administered 30 mins before formalin challenge after 2 hrs relative to control. In kind it is functional. A digest of the protocol: (§3)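 Reference arm of the formalin paw-oedema test: oral dose of 10 mg/kg, 30 min before 3.5% formalin, in groups of six Wistar rats of either sex. Paw volume read by mercury-displacement plethysmograph at 0 to 5 h. Percent inhibition versus 2% CMC vehicle controls.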

Data set [23] concerns Rattus norvegicus. As to the kind of experiment: Antiinflammatory activity in Wistar rat assessed as inhibition of formalin-induced paw oedema volume at 10 mg/kg, po administered 30 mins before formalin challenge after 5 hrs relative to control. In kind it is functional. A digest of the protocol:
as §3

For data set [24], the system named is Rattus norvegicus. The data set can be described thus: Antiinflammatory activity in Wistar rat assessed as inhibition of formalin-induced paw oedema volume at 10 mg/kg, po administered 30 mins before formalin challenge after 3 hrs relative to control. In kind it is functional. In outline:
as §3

Data set [25] has as its system Rattus norvegicus. The data set can be described thus: Antiinflammatory activity in Wistar rat assessed as inhibition of formalin-induced paw oedema volume at 10 mg/kg, po administered 30 mins before formalin challenge after 1 hr relative to control. The format is functional. A digest of the protocol: as §3
Data set [26] concerns Rattus norvegicus. The data set can be described thus: Antiinflammatory activity in Wistar rat assessed as inhibition of formalin-induced paw oedema volume at 10 mg/kg, po administered 30 mins before formalin challenge after 4 hrs relative to control. The format is functional. In outline: as §3

The text below walks through data of ChEMBL document CHEMBL1140196, “Synthesis and biological activities of some new fluorinated coumarins and 1-aza coumarins” (Eur J Med Chem, 2008).

`O=c1cc(CNc2ccc(F)cc2)c2cc(Cl)ccc2[nH]1`: the 50% lethal dose (LD50) (commonly the dose at which mortality reaches 50%) at 24 h is above 1000 mg/kg in data set [1] and above 700 mg/kg in data set [3]. The inhibition (as a rule, the percentage by which the read-out fell short of the control) at 50 µg/mL with Macrophomina phaseolina [2] was 56%; in the data set with Aspergillus niger [8], 47%; in the data set with Escherichia coli [12], 50%; in the data set with Bacillus [18], 41%. In addition, the inhibition in vivo (in general, the percentage by which the read-out fell short of the control) at 100 mg/kg in the data set with Rattus norvegicus [4] is 77%; in the data set with Rattus norvegicus [6], 59%; in the data set on Rattus norvegicus [15] it was 12%; with Rattus norvegicus [16], 9%; with Rattus norvegicus [17], 46%. Moreover, the inhibition at 25 µg/mL with Macrophomina phaseolina [5] was determined as 44%; in the data set on Aspergillus niger [9] it was 35%; in the data set with Escherichia coli [11] it was 26%; with Bacillus [19], 22%. In addition, the inhibition at 100 µg/mL came out at 76% in the data set on Bacillus [7], 70% in the data set with Escherichia coli [10], 75% in the data set with Macrophomina phaseolina [14] and 77% in the data set on Aspergillus niger [20]. For the same compound, the zone of inhibition at 25 µg/mL in the data set with Aspergillus niger [9] is 70 mm; with Escherichia coli [11], 60 mm; in the data set on Bacillus [19] it was 52 mm. Also, in the data set with Rattus norvegicus [13], the UI is 58.57. In addition, the inhibition in vivo at 10 mg/kg in the data set with Mus musculus came out at 7.99%.
On to `Cc1ccc2c(CNc3ccc(F)cc3)cc(=O)oc2c1`, for which the 50% lethal dose (LD50) at 24 h in data set [1] is above 1000 mg/kg; in data set [3] it was above 800 mg/kg. For the same compound, the inhibition at 50 µg/mL amounted to 49% in the data set on Macrophomina phaseolina [2], 33% in the data set on Aspergillus niger [8], 46% in the data set on Escherichia coli [12] and 55% in the data set with Bacillus [18]. For the same compound, the inhibition in vivo at 100 mg/kg is 83% in the data set on Rattus norvegicus [4]; 67% in the data set with Rattus norvegicus [6]; 37% in the data set on Rattus norvegicus [15]; 62% in the data set with Rattus norvegicus [16]; 54% in the data set with Rattus norvegicus [17]. Besides, the inhibition at 25 µg/mL in the data set on Macrophomina phaseolina [5] was 26%; in the data set with Aspergillus niger [9], 14%; in the data set on Escherichia coli [11], 27%; with Bacillus [19] it was 28%. Moreover, the inhibition at 100 µg/mL in the data set with Bacillus [7] amounted to 74%; in the data set with Escherichia coli [10], 73%; in the data set with Macrophomina phaseolina [14], 70%; in the data set on Aspergillus niger [20], 67%. Further, the zone of inhibition at 25 µg/mL was found to be 40 mm with Aspergillus niger [9], 58 mm with Escherichia coli [11] and 60 mm in the data set on Bacillus [19]. In addition, in the data set with Rattus norvegicus [13], the UI is 64.93. In addition, the inhibition in vivo at 10 mg/kg in the data set with Mus musculus was determined as 3.96%.
Regarding `COc1ccc2c(c1)c(CC(=O)O)c(C)n2C(=O)c1ccc(Cl)cc1` [INDOMETHACIN], the LD50 at 24 h is 25 mg/kg in data set [1] and 15 mg/kg in data set [3]. Moreover, the UI in the data set on Rattus norvegicus [21] is reported as 185.14. Further, the inhibition in vivo at 10 mg/kg with Rattus norvegicus [22] came to 43%; in the data set with Rattus norvegicus [23], 85%; in the data set with Rattus norvegicus [24], 75%; with Rattus norvegicus [25], 35%; in the data set on Mus musculus it was 46.2%; in the data set on Rattus norvegicus [26], 76%.
